# Assay outcomes: PubChem BioAssay, The Scripps Research Institute Molecular Screening Center
# The list is not random: actives were taken first. Their share in the collection is about 1.7%.
# ZTA counter: ZTA (EBV) inhibition in EBNA-1 counter-screen; P03206; ZTA-DNA binding, fluorescence polarization; inhibition, % at 11 µM; hit rate 0.15% among 320,000; AID 2234; in the data active = inhibition above about 33%
# Target sequence (P03206 whole entry, looked up): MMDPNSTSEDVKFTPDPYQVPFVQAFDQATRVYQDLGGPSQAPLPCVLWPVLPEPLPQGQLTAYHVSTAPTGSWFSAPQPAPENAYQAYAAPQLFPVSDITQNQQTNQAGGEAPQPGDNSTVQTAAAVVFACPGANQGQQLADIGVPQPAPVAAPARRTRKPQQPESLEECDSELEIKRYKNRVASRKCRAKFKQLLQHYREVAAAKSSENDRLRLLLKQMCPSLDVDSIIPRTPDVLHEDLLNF
# PP5 primary: PP5 (human) phosphatase inhibition. purified PP5c, OMFP substrate fluorescence. inhibition, % at 6.7 µM. hit rate 0.18% among 320,000;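 active = inhibition above the campaign's mean inhibition across all tested compounds plus 3 SD, cut at about 9.5% in these data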;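 also: 0% = DMSO only and 100% = 100 µM cantharidin control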
# core dimer inh: HCV core protein dimerization inhibition; TR-FRET GST/Flag-core106 dimerization, 1536-well; inhibition, % at 5 µM; hit rate 0.33% among 300,000; AID 1899;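 active = inhibition above the mean of all tested compounds plus 3 SD, set per screening campaign, cut at about 45% in these data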
#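 Assay system: tagged HCV core106 pair (GST and Flag); medium: KF-containing HEPES buffer, pH 7.45, DTT, CHAPS, BSA; also added: Eu donor and XL665 acceptor anti-tag antibodies; dosing: 5 µM single dose; timing: compound-protein-antibody incubation 4 h at 22.5 °C; signal: TR-FRET 671 and 617 nm emission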
# EBNA-1 inhibitor: blocks EBNA-1 binding to DNA. EBNA-1 DNA binding, fluorescence polarization. hit rate 0.34% among 300,000. AID 1950. inhibition, % at 14.8 µM; in the data active = inhibition above about 28%
# PP1 inh: counter-screen for PP5 inhibitors: inhibitors of human PP1-alpha | P62136 | inhibition, % at 6.7 µM | purified PP1alpha, OMFP fluorescence | hit rate 0.9% among 320,000 | AID 2235;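 active = inhibition above the mean inhibition of all tested compounds plus 3 SD, computed separately for each screening campaign, cut at about 15% in these data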
# Target sequence (P62136 whole entry, looked up): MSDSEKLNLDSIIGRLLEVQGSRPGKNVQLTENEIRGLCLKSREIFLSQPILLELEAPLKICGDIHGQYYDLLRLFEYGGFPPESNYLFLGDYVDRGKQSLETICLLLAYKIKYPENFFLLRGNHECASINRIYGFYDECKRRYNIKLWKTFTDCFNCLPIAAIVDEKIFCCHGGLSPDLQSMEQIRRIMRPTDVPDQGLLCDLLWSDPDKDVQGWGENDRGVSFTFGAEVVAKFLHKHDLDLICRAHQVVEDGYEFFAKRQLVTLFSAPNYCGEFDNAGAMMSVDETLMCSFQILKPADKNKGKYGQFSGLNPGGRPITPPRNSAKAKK
# EBNA-1 confirm: EBNA-1 (EBV) inhibition, confirmation; shares compounds with EBNA-1 inhibitor; Recombinant EBNA-1 DBD, Cy5-DNA fluorescence polarization; inhibition, % at 14.8 µM; hit rate 35% among 830;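 active = mean inhibition across replicates above a set limit taken from the earlier primary screen, cut at about 28% in these data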;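 also: plate controls were EBNA-1 protein with DMSO for no effect and wells lacking EBNA-1 for full effect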
# ZTA DNA inh trip: counter-screen for EBNA-1 inhibitors: Epstein-Barr virus ZTA inhibitors, triplicate. shares compounds with EBNA-1 inhibitor. Zta-ZRE DNA binding, Cy5 fluorescence polarization. inhibition, % at 11.1 µM. 830 tested, under 10 active. AID 2328;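 active = mean inhibition over triplicates above a set limit taken from the primary EBNA-1 screen, cut at about 37% in these data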;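 also: purified full length Zta protein with Cy5 labeled ZRE DNA probe; 0% = Zta with DMSO and 100% = wells lacking Zta protein; inhibitors lower polarization by freeing the labeled DNA probe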
# * hit, by the source's call; . = no result given; + = active, no number.
SMILES,ZTA counter,PP5 primary,core dimer inh,EBNA-1 inhibitor,PP1 inh,EBNA-1 confirm,ZTA DNA inh trip
COc1n[nH]c(C(=O)Nc2nc3ccccc3s2)c1[N+](=O)[O-],0,1,1,34*,-3,0,-3
COc1cccc(N(C(=O)c2csnn2)C(C(=O)NC2CCCC2)c2ccccc2)c1 (stereo not given),4,0,6,6,-4,.,.
O=C(Nc1ccc(S(=O)(=O)NCC2CCCO2)cc1)C1CC(=O)N(c2ccccc2)C1 (stereo not given),1,1,-16,-7,-1,.,.
N#C/C(=C\c1cn(Cc2ccccc2F)c2ccccc12)C(=O)NCc1ccco1,6,1,19,62*,-4,57*,-6
Cc1ccc2[nH]c(=O)c(C(c3nnnn3CC3CCCO3)N3CCCc4ccccc43)cc2c1 (stereo not given),-4,1,3,-4,3,.,.
CC(=O)c1sc(NC(=O)COc2ccc(Br)cc2)nc1C,-2,-2,-69,43*,-2,18,-1
Cc1nn(Cc2ccc(F)cc2)c(C)c1NC(=O)c1cc(-c2ccc3c(c2)OCO3)on1,-9,-1,-1,12,-2,.,.
NS(=O)(=O)c1ccc(NC(=O)/C=C/c2cccs2)cc1,0,1,-4,55*,1,1,0
CC(C)(C)c1nc(SCC(=O)Nc2ccc3c(c2)OCCO3)c2ccccc2n1,-3,2,9,46*,-2,16,3
NC(=O)C[N+]1(CC#CC(O)(c2ccccc2)c2ccccc2)CCCC1,12,0,-12,128*,-3,2,-1
COC(=O)N1C(=O)[C@@](c2ccccc2)(C2CCCCC2)N1C(=O)OC,-2,0,-3,-3,-2,.,.
Cc1cccc(N2CC(C(=O)Nc3nnc(SCc4cccnc4)s3)CC2=O)c1 (stereo not given),7,-1,28,10,4,.,.
Cc1onc(-c2ccccc2)c1C(=O)N1CCc2ccccc21,12,0,4,5,-5,.,.
O=C(Cn1nnc(-c2ccccc2NC(=O)c2ccccc2)n1)Nc1ccc2c(c1)OCCO2,10,0,2,61*,-3,60*,4
O=C(CCCCCNc1nc(=S)[nH]c2ccccc12)NCCc1ccc(Cl)cc1,3,-2,9,66*,3,68*,2
O=C1CC(N2CCN(S(=O)(=O)c3ccccc3F)CC2)C(=O)N1c1ccccc1Cl (stereo not given),-4,4,.,.,0,.,.
Cc1ccc(C(=O)NCCNC(=O)c2ccco2)cn1,-3,1,4,0,0,.,.
CCOC(=O)Cn1cnc2c(cnn2-c2ccc(OC)cc2)c1=O,-2,-3,6,5,0,.,.
O=C(NN=C1CCCC1)c1cccc(Br)c1,12,2,-2,13,1,.,.
Cc1ccc(C(=O)Nc2ncn[nH]2)cc1,11,-1,6,1,-1,.,.
CC(/C=C1\SC(=S)N(CCC(=O)Nc2ccc(O)cc2)C1=O)=C\c1ccccc1,-5,2,24,34*,15*,10,-6
Cc1ccc(N(C(=O)CNC(=O)c2ccco2)C(C(=O)NC2CCCCC2)c2ccncc2)cc1F (stereo not given),3,1,6,10,1,.,.
CCCCCCSc1cccc(-c2nc3ccc(Cl)cn3c2NCc2ccccc2)c1,-1,2,-10,-1,7,.,.
CC1CN(C(=O)CNC(=O)Cc2cccc3ccccc23)CC(C)O1 (stereo not given),4,1,.,.,-3,.,.
O=C(Nc1cc(Cl)cc(Cl)c1)c1ccc(Cn2c(=O)[nH]c3ccsc3c2=O)cc1,-2,0,18,36*,8,29*,-5
SMILES,ZTA counter,PP5 primary,core dimer inh,EBNA-1 inhibitor,PP1 inh,EBNA-1 confirm,ZTA DNA inh trip
Cc1ccc(Nc2nnc(SCn3nnc4ccccc4c3=O)s2)cc1,-8,3,13,-2,3,.,.
Cc1cccc(C)c1NC(=O)COc1ccc2c(C)c(Cc3ccccc3)c(=O)oc2c1,11,-3,20,68*,0,7,-5
COC(=O)c1cn(NC(=O)Cc2ccc(Cl)c(Cl)c2)c(=O)c2ccccc12,-4,-2,1,44*,-3,25,-8
Oc1ccc2ccccc2c1/C=N/Nc1ccccc1,2,2,-4,-6,-2,.,.
O=C1N=C(N2CCCCC2)S/C1=C\c1cn[nH]c1-c1ccccc1,14,3,0,91*,9,15,0
Cc1cc(N2CCN(CC(O)C(F)(F)F)CC2)c2ccccc2n1 (stereo not given),13,1,6,+,-7,-2,-13
COc1cc(CNc2ccc(N3CCCCC3)cc2)ccc1OCC(=O)NC(C)(C)C,6,0,-5,-11,5,.,.
Cc1ccn(C(=O)c2ccc(NC(=O)C3CC3)cc2)n1,4,2,-1,-2,-3,.,.
CCc1cccc(CC)c1NC(=O)COC(=O)/C(C#N)=C/c1ccc(OC)cc1,20,1,23,46*,7,15,7
COC(=O)c1ccc2c(=O)n(CCCCCC(=O)NCc3ccc4c(c3)OCO4)c(=O)[nH]c2c1,0,-2,3,63*,-7,24,-14
O=C(NNC(=S)NC(=O)C12CC3CC(CC(C3)C1)C2)c1ccncc1,8,1,-3,-6,2,.,.
COc1ccc(-c2cn3c(C)c(C(=O)NCc4ccc5c(c4)OCO5)sc3n2)cc1,-13,5,8,80*,2,126*,13
COc1ccc(NC(=O)NC23CC4(C)CC(C)(CC(C)(C4)C2)C3)cc1OC,2,5,4,9,3,.,.
CCc1ccc(-c2csc(NC(=O)C3=NN(c4ccccc4)C(=O)CC3)n2)cc1,3,1,42,9,0,.,.
CN(c1nc2ccccc2n2c(C3CC3)nnc12)S(=O)(=O)c1ccccc1,9,3,5,-18,-5,.,.
COc1ccc(-c2cc(CCCC(=O)NCCc3ccccc3)no2)cc1,6,1,-5,-9,-6,.,.
CC(=O)C(/C=N/c1cc(-c2ccc(C)cc2)nn1-c1ccccc1)=C(\C)O,-1,-1,11,30*,0,50*,4
COc1ccc(N=C2NC(=O)/C(=C/C=C/c3ccccc3)S2)cc1,12,-3,22,32*,-2,29*,16
CC(C)c1ccc(CNCCCSc2ncccn2)cc1,-10,-2,-5,-8,1,.,.
COc1cc(C)ccc1OCc1cc(C(=O)N2CCC(c3ccc(F)cc3)C2)no1 (stereo not given),-1,0,5,31*,-5,2,15
Cc1cccc(NC(=O)c2nc[nH]c2C(=O)N2CCc3ccccc3C2)c1,2,5,.,.,-3,.,.
